Converted amounts (≈) assume the structure as drawn. Where a SMILES comes first, the peptide text is derived from it.
What was measured:
[1] = Cytotoxicity against mouse RAW264.7 cells assessed as cell viability at 2 to 64 uM measured after 18 to 24 hrs by MTT assay relative to control; format: cell-based; conditions: RAW264.7 cells, read-out: Activity
Summary of the method: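 MTT assay: RAW264.7 cells seeded at 1.0–2.0×10^4 per well and exposed to peptide (2–64 µM) for 18–24 h at 37 °C in 5% CO2. MTT (0.5 mg/mL) added for 4 h, formazan dissolved in DMSO, read at 570 nm. At least three independent experiments with triplicate wells.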

Salmonella typhimurium = experiment: Antibacterial activity against Salmonella typhimurium ATCC 14028 measured after 24 hrs; format: functional, Salmonella enterica subsp. enterica serovar Typhimurium; conditions: Salmonella enterica, ATCC 14028, 24 h
Summary of the method: (§1)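 Broth microdilution adapted from NCCLS. Mid-log bacteria were diluted in MHB to a final (0.5–1) × 10^5 CFU mL−1. Peptides were serially diluted in 0.2% BSA and mixed with an equal volume of cells. After 24 h at 37 °C, MIC was read at A492 as the lowest concentration inhibiting 95% of growth. At least three independent experiments, each with three technical replicates.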

Escherichia coli [2] = experiment: Antibacterial activity against Escherichia coli K99 measured after 24 hrs; format: functional; conditions: K99, 24 h; summary of the method: as §1
Staphylococcus aureus [3] = experiment: Antibacterial activity against Staphylococcus aureus ATCC 25923 measured after 24 hrs; format: functional; conditions: ATCC 25923, 24 h
Summary of the method: (§2)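 Broth microdilution modified from NCCLS. Mid-log bacteria at (0.5–1) × 10^5 CFU mL−1 in MHB, mixed with peptides serially diluted in 0.2% BSA. Incubated 24 h at 37 °C, read at A492. MIC taken as lowest concentration giving 95% growth inhibition. At least three independent experiments, each with three technical replicates.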

Staphylococcus aureus [4] = experiment: Antibacterial activity against Staphylococcus aureus ATCC 29213 measured after 24 hrs; format: functional; conditions: ATCC 29213, 24 h; summary of the method: as §2
Candida albicans [5] = experiment: Antifungal activity against Candida albicans cgmcc2.2086 measured after 48 hrs by broth microdilution method; format: functional; conditions: cgmcc2.2086, 48 h
Summary of the method: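 Modified CLSI M27-A2 microdilution. Yeast colonies were diluted in MOPS-buffered RPMI 1640 to a final (0.5–1) × 10^3 CFU mL−1 and mixed with an equal volume of peptide serially diluted in 0.2% BSA. After 48 h at 28 °C, MIC was read at A492 as the lowest concentration inhibiting 95% of growth. At least three independent experiments, each with three technical replicates.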

Escherichia coli [6] = experiment: Bactericidal activity against Escherichia coli UB1005 incubated for 24 hrs followed by replating on agar plate and measured after overnight incubation; format: functional; conditions: UB1005, 24 h, read-out: MBC>99.9
Summary of the method: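 Mid-log bacteria diluted in MHB to (0.5–1) × 10^5 CFU/mL and mixed 1:1 with peptide serially diluted in 0.2% BSA. After 24 h at 37 °C, 50 μL of each mixture was plated on agar and incubated overnight. MBC taken as the lowest concentration killing >99.9% of cells. At least three independent experiments, each with three technical replicates.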

Staphylococcus aureus [7] = experiment: Bactericidal activity against Staphylococcus aureus ATCC 29213 incubated for 24 hrs followed by replating on agar plate and measured after overnight incubation; format: functional; conditions: ATCC 29213, 24 h, read-out: MBC>99.9
Summary of the method: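 After the 24 h, 37 °C MHB microdilution MIC assay, 50 μL from each well was plated on agar and incubated overnight. MBC taken as lowest peptide concentration killing >99.9% of cells. At least three independent experiments, each with three technical replicates.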

Candida parapsilosis = experiment: Fungicidal activity against Candida parapsilosis cgmcc2.3989 incubated for 48 hrs followed by replating on YM agar plate and measured after 48 hrs; format: functional
Summary of the method: (§3)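 Yeast diluted in MOPS-buffered RPMI 1640 to (0.5–1) × 10^3 CFU/mL (CLSI M27-A2, modified) and mixed 1:1 with peptide serially diluted in 0.2% BSA. After 48 h at 28 °C, 50 μL per well was plated on YM agar and incubated 48 h at 28 °C. MFC taken as the lowest concentration killing ≥99.9% of cells. Three or more independent experiments, triplicate wells.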

Escherichia coli [8] = experiment: Antibacterial activity against Escherichia coli ATCC 25922 measured after 18 to 24 hrs in presence of NH4Cl; format: functional
Candida albicans [9] = experiment: Antifungal activity against Candida albicans cgmcc2.2086 measured after 48 hrs in presence of ZnCl by broth microdilution method; format: functional; conditions: cgmcc2.2086, 48 h
Candida albicans [10] = experiment: Antifungal activity against Candida albicans cgmcc2.2086 measured after 48 hrs in presence of NH4Cl by broth microdilution method; format: functional; conditions: cgmcc2.2086, 48 h
[11] = Therapeutic index, ratio of MHC10 for hemolytic activity in human RBC to MIC95 against Escherichia coli ATCC 25922; format: toxicity; conditions: human red blood cells (erythrocytes), pooled result: one value given for 9 cell lines, strains, targets or settings, read-out: TI
Summary of the method: (§4)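 Therapeutic index = MHC divided by MIC. MHC is the lowest concentration giving >10% lysis of human RBC (1 h, 37 °C, 1-128 µM, A576). MIC is 95% growth inhibition by broth microdilution: bacteria in MHB 24 h at 37 °C; Candida in MOPS-buffered RPMI 1640 at (0.5–1) × 10^3 CFU mL−1, 48 h at 28 °C.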

[12] = Therapeutic index, ratio of MHC10 for hemolytic activity in human RBC to MIC95 against Staphylococcus epidermidis ATCC 12228; format: toxicity; conditions: human red blood cells (erythrocytes), read-out: TI; summary of the method: as §4
[13] = Therapeutic index, ratio of MHC10 for hemolytic activity in human RBC to MIC95 against Staphylococcus aureus ATCC 25923; format: toxicity; conditions: human red blood cells (erythrocytes), read-out: TI; summary of the method: as §4
[14] = Conformational stability in sodium dodecyl sulfate at 35 uM by CD spectra analysis; format: physicochemical
Summary of the method: (§5)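 CD spectra from 190 to 250 nm of peptide at 35 μM in 10 mM PBS, 30 mM SDS micelles or 50% TFE, recorded in a 1.0-mm quartz cell. Ellipticity was converted to mean residue ellipticity. Three independent scans, each averaged over more than 3 runs.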

Candida albicans [15] = experiment: Fungicidal activity against Candida albicans cgmcc2.2086 incubated for 48 hrs followed by replating on YM agar plate and measured after 48 hrs; format: functional; summary of the method: as §3
Lipopolysaccharide (LPS) = experiment: Displacement of BODIPY-TR-cadaverine from Escherichia coli O111:B4 LPS after 1 hr by spectrofluorophotometric method
Summary of the method: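 LPS from E. coli O111:B4 (50 μg/mL) preincubated 4 h with BODIPY-TR-cadaverine (5 μg/mL) in 50 mM Tris, pH 7.4. Mixed with equal volume of peptide (1-64 µM) and incubated 1 h at 37 °C, then fluorescence read. %ΔF = (Fobs−F0)/(F100−F0)×100, with 10 μg mL-1 polymyxin B defining F100. Three technical replicates per experiment.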

Candida albicans [16] = experiment: Antifungal activity against Candida albicans cgmcc2.2086 assessed as ratio of MIC95 in presence of NaCl to in absence of NaCl; format: functional
[17] = Conformational stability in sodium dodecyl sulfate assessed as beta-sheet conformation by measuring absorption spectra at maximum dichroic band at 35 uM by CD spectra analysis; format: physicochemical; summary of the method: as §5
[18] = Conformational stability in sodium dodecyl sulfate assessed as beta-sheet conformation by measuring absorption spectra at minimum dichroic band at 35 uM by CD spectra analysis; format: physicochemical; summary of the method: as §5

Compound | viability at up to 64 µM [1] [%] | MIC95 (Salmonella typhimurium) [µM] | MIC95 (Escherichia coli [2]) [µM] | MIC95 (Staphylococcus aureus [3]) [µM] | MIC95 (Staphylococcus aureus [4]) [µM] | MIC95 (Candida albicans [5]) [µM] | MBC (Escherichia coli [6]) [µM] | MBC (Staphylococcus aureus [7]) [µM] | MFC<=99.9 (Candida parapsilosis) [µM] | MIC95 (Escherichia coli [8]) [µM] | MIC95 (Candida albicans [9]) [µM] | MIC95 (Candida albicans [10]) [µM] | selectivity ratio [11] | selectivity ratio [12] | selectivity ratio [13] | Stability [14] | MFC<=99.9 (Candida albicans [15]) [µM] | Activity (Lipopolysaccharide (LPS)) | Ratio (Candida albicans [16]) | also measured
H-AARIILRRRFR-NH2 | 90 to 100 | 32 | 8 | 32 | 16 | 128 | 64 | 32 | 128 | 8 | > 128 | > 128 | 14.8 | 13.4 | 13.4 | Unstable |  |  |  | 
CC[C@H](C)[C@H](NC(=O)CN)C(=O)NCC(=O)N[C@@H](C)C(=O)N[C@H](C(=O)N[C@@H](CC(C)C)C(=O)N[C@@H](CCCCN)C(=O)N[C@H](C(=O)N[C@@H](CC(C)C)C(=O)N[C@H](C(=O)N[C@H](C(=O)NCC(=O)N[C@@H](CC(C)C)C(=O)N1CCC[C@H]1C(=O)N[C@@H](C)C(=O)N[C@@H](CC(C)C)C(=O)N[C@H](C(=O)N[C@@H](CO)C(=O)N[C@@H](Cc1c[nH]c2ccccc12)C(=O)N[C@H](C(=O)N[C@@H](CCCCN)C(=O)N[C@@H](CCCNC(=N)N)C(=O)N[C@@H](CCCCN)C(=O)N[C@@H](CCCNC(=N)N)C(=O)N[C@@H](CCC(N)=O)C(=O)N[C@@H](CCC(N)=O)C(N)=O)[C@@H](C)CC)[C@@H](C)CC)[C@@H](C)O)[C@@H](C)O)C(C)C)C(C)C [MELITTIN] |  | 2 (≈ 5.69 µg/mL) | 2 (≈ 5.69 µg/mL) | 8 (≈ 22.8 µg/mL) | 4 (≈ 11.4 µg/mL) | 4 (≈ 11.4 µg/mL) | 2 (≈ 5.69 µg/mL) | 8 (≈ 22.8 µg/mL) | 4 (≈ 11.4 µg/mL) | 2 | 4 | 4 | 0.54 | 0.35 | 0.35 |  | 8 (≈ 22.8 µg/mL) | Dose-dependent effect |  | 
CC[C@H](C)[C@H](NC(=O)[C@H](CCCCN)NC(=O)[C@H](C)NC(=O)[C@H](C)N)C(=O)N[C@H](C(=O)N[C@@H](CC(C)C)C(=O)N[C@@H](CC(N)=O)C(=O)N1CCC[C@H]1C(=O)N[C@@H](CCCCN)C(=O)N[C@@H](Cc1ccccc1)C(=O)N[C@@H](CCCNC(=N)N)C(=O)N[C@@H](CS)C(=O)N[C@@H](CCCCN)C(=O)N[C@@H](C)C(=O)N[C@@H](C)C(=O)N[C@@H](Cc1ccccc1)C(=O)N[C@@H](CS)C(N)=O)[C@@H](C)CC (H-AAKIILNPKFRCKAAFC-NH2) | 90 to 100 | 64 (≈ 121 µg/mL) | 32 (≈ 60.6 µg/mL) | 64 (≈ 121 µg/mL) | > 128 | > 128 | 128 (≈ 242 µg/mL) |  |  | 32 | > 128 | > 128 | 0.5 | 0.3 | 0.3 | Unstable |  | Dose-dependent effect |  | 
H-AARRILRWIFR-NH2 | 90 to 100 | 4 | 4 | 8 | 4 | 8 | 4 | 8 | 16 | 4 | 8 | 8 | 59.3 | 45.2 | 45.2 |  | 8 |  | 4 | 
H-AARIILRWRFR-NH2 | 90 to 100 | 2 | 2 | 2 | 1 | 8 | 4 | 2 | 8 | 4 | 8 | 8 | 94.1 | 215 | 215 |  | 8 | Dose-dependent effect | 4 | Wavelength of maximum dichroic band [17]: 200 nm; Activity [18]: 216 to 220 nm
H-AARIILRGRFR-NH2 | 90 to 100 | 4 | 2 | 16 | 8 | 128 | 8 | 8 |  | 8 | > 128 | > 128 | 54.3 | 26.9 | 26.9 | Unstable |  |  |  | 
